Assay outcomes from PubChem.
Phagocyt inh = macrophage phagocytosis inhibition. inhibition, % at 5 µM. AID 1029. J774A.1 macrophage IgG-bead phagocytosis, imaging. 110,000 compounds, 0.07% hits;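 active = inhibition above the mean of the plate negative controls plus 5 SD, cut at about 13% in these data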;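 also: phagocytic index as fraction of beads internalized from green versus red external bead signal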
MRP reversal = reverses drug resistance mediated by MRP; H69AR cells + 2 uM doxorubicin, CellTiter-Glo, 72 h; differential viability (reversal), % at 10 µM; 85,000 compounds, 0.04% hits;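 active = viability drop by adding the cancer drug above about 55%, with treated viability meeting a 40% cutoff, limit read from the data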;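 also: larger differential means the compound sensitizes cells more to doxorubicin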
Yeast life ext = yeast lifespan extension; S. cerevisiae growth with nicotinamide, OD615; deaD strain in restrictive glucose medium; inhibition of the nicotinamide effect, % at 10 µM; 130,000 compounds, 0.68% hits; AID 775;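 active = inhibition above a set limit, placed 3 SD over the median of all compounds, cut at about 26% in these data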
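System: DeaD-strain S. cerevisiae / Buffer or medium: CSMM-D, restrictive glucose (dextrose) synthetic minimal medium / Probe or stimulus: nicotinamide, 1.5 mM, co-present with compound / Compound: one concentration, 10 µM, DMSO 0.25% / Incubation: 48 h compound exposure at 30 °C, humidified / Technique: optical density (absorbance) at 615 nm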
Yeast growth inh = yeast BB579 growth reduction in restrictive medium; inhibition, % at 10 µM; S. cerevisiae BB579 growth, OD615, 48 h; AID 804; 140,000 compounds, 0.51% hits;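 active = inhibition above a set limit, 3 SD over the mean compound inhibition, cut at about 44% in these data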
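Test system: S. cerevisiae DeaD strain BB579 yeast; Medium: restrictive CSMM-D medium; Compound: one dose, 10 µM compound with 0.25% DMSO; Incubation: 4 h cell preincubation, 48 h compound exposure, 30 °C humidified; Signal: OD at 615 nm; Benchmarks: amphotericin B at 10 µg/mL as positive control.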
SDO1 yeast rescue = restores growth of sdo1-depleted yeast | AID 817 | 140,000 compounds, 0.21% hits | z-score at 10 µM | S. cerevisiae sdo1-depleted JHY4D growth rescue, OD600 30 h; active compounds read high; pdr5 snq2 efflux-pump mutant strain;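 active = z-score above 3 at both the 24 hr and the 30 hr optical density reads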
MRP-1 activ = MRP-1 activation; H69AR cells + doxorubicin, viability rescue, CellTiter-Glo; viability increase, % at 10 µM; 140,000 compounds, 0.61% hits; AID 799;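 active = viability gain under doxorubicin at or above a set limit, the compound median plus 3 SD, cut at about 4.7% in these data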;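 also: MRP-1 overexpressing cells given doxorubicin 25 µM after compound pretreatment; 18-22 h compound pretreatment then 72 h with doxorubicin before readout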
SDO1 rescue DR = SDO1-depleted yeast growth rescue confirmation; shares compounds with SDO1 yeast rescue; S. cerevisiae JHY4D (SDO1-depleted) growth rescue, OD600, 30 h; active compounds read high; efflux-deficient strain, SNQ2 and PDR5 mutated; OD recovery (test concentration not listed); 440 compounds, 44% hits;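 active = yeast growth recovered at 30 hours, either rising with dose fitted slope above 0.001 or with average optical density gain above 0.07, some results past the limit were not filed as active; inactive = growth falling with dose or no effect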
A number is an active result. Only some compounds are listed: those with a hit (about 2.1% of all), similar ones and a draw of the others.

Screening COc1ccccc1OCC(=O)NNC(=O)c1ccoc1C returned Phagocyt inh inactive, Yeast life ext inactive, Yeast growth inh inactive, SDO1 yeast rescue 5.1, MRP-1 activ inactive and SDO1 rescue DR inactive.
CC(=O)c1ccc(N(C(=O)Cn2nnc3ccccc32)C(C(=O)NC2CCCCC2)c2cn(C)nc2C)cc1 (configuration not stated) was read as MRP reversal inactive, Yeast growth inh inactive, SDO1 yeast rescue inactive and MRP-1 activ inactive.
For CCOC(=O)c1cnc2ccc(C)cc2c1Sc1ccc(F)cc1 the results were Phagocyt inh inactive, Yeast life ext inactive, Yeast growth inh inactive, SDO1 yeast rescue 13, MRP-1 activ inactive and SDO1 rescue DR 0.097.
`COc1ccc(NC(=O)c2cc(-c3ccc(OC)c(OC)c3)on2)cc1OC` gave Phagocyt inh inactive, MRP reversal inactive, Yeast life ext inactive, Yeast growth inh inactive, SDO1 yeast rescue inactive, MRP-1 activ inactive and SDO1 rescue DR inactive.
`CC(C)(C)c1cc(C(=O)N/N=C/c2ccco2)n[nH]1` gave Phagocyt inh inactive, Yeast life ext inactive, Yeast growth inh inactive, SDO1 yeast rescue 9.9, MRP-1 activ inactive and SDO1 rescue DR 0.071.
For O=C(c1ccccc1OCc1ccccc1Br)N1CCN(c2ncccn2)CC1 the results were Phagocyt inh inactive, MRP reversal inactive, Yeast life ext inactive, Yeast growth inh inactive, SDO1 yeast rescue inactive and MRP-1 activ inactive.
CCOC(=O)c1sc(=S)n(-c2ccccc2)c1N was read as MRP reversal inactive, Yeast growth inh inactive, SDO1 yeast rescue 4, MRP-1 activ inactive and SDO1 rescue DR inactive.
`CCOC(=O)[C@@H]1C(c2c(OC)cc(OC)cc2OC)=NO[C@@H]1C(=O)OCC` gave Phagocyt inh inactive, Yeast life ext inactive, Yeast growth inh inactive, SDO1 yeast rescue 6, MRP-1 activ inactive and SDO1 rescue DR 0.071.
`C=C(C)Cn1c(-c2ccc(OC)cc2)nc2ccccc21` gave Phagocyt inh inactive, MRP reversal inactive, Yeast life ext inactive, Yeast growth inh inactive, SDO1 yeast rescue inactive and MRP-1 activ inactive.
Screening COc1ccc(CCNC(=O)CC(NS(=O)(=O)c2ccc(NC(C)=O)cc2)C(C)C)cc1OC (configuration not stated) returned MRP reversal inactive, Yeast life ext inactive, Yeast growth inh inactive, SDO1 yeast rescue inactive, MRP-1 activ inactive and SDO1 rescue DR inactive.
For CCN(CC)S(=O)(=O)c1ccc(F)c(C(=O)NCCC(C)C)c1 the results were MRP reversal inactive, Yeast life ext inactive, Yeast growth inh inactive, SDO1 yeast rescue inactive and MRP-1 activ inactive.
Screening CCOC(=O)C1CCN(C(=O)c2c(-c3c(F)cccc3Cl)noc2C)CC1 returned Phagocyt inh inactive, MRP reversal inactive, Yeast life ext inactive, Yeast growth inh inactive, SDO1 yeast rescue inactive and MRP-1 activ inactive.
For COc1ccccc1Oc1c(C)oc2cc(OC(=O)c3ccco3)ccc2c1=O the results were Phagocyt inh inactive, MRP reversal inactive, Yeast life ext inactive, Yeast growth inh inactive, SDO1 yeast rescue inactive and MRP-1 activ inactive.
`Cc1ccccc1-n1ncc2c(SCC(=O)N3c4ccccc4CC3C)ncnc21` (configuration not stated) gave Yeast life ext inactive, Yeast growth inh inactive, SDO1 yeast rescue inactive and MRP-1 activ inactive.
COc1ccccc1N(C(=O)c1cncc(Br)c1)c1nc(-c2ccc(C)cc2)cs1 was read as Phagocyt inh inactive, Yeast life ext inactive, Yeast growth inh inactive, SDO1 yeast rescue inactive and MRP-1 activ inactive.
Cc1c(Cl)ccc2sc(NC(=O)CN3C(=O)c4ccccc4C3=O)nc12 was read as Yeast life ext inactive, Yeast growth inh inactive, SDO1 yeast rescue inactive and MRP-1 activ inactive.
For COCCNc1nc2c(c(=O)n(Cc3ccc(OC)cc3)c(=O)n2C)n1C the results were Phagocyt inh inactive, MRP reversal inactive, Yeast life ext inactive, Yeast growth inh inactive, SDO1 yeast rescue inactive and MRP-1 activ inactive.
For COc1cc2c(cc1NC(=O)c1cccc([N+](=O)[O-])c1)oc1ccccc12 the results were Phagocyt inh inactive, Yeast life ext inactive, Yeast growth inh inactive, SDO1 yeast rescue 3, MRP-1 activ inactive and SDO1 rescue DR inactive.
For COc1ccc(/C=N/NC(=S)NC2CCS(=O)(=O)C2)cc1 (configuration not stated) the results were Phagocyt inh inactive, Yeast life ext inactive, Yeast growth inh inactive, SDO1 yeast rescue 11, MRP-1 activ inactive and SDO1 rescue DR inactive.
For CCCCNS(=O)(=O)c1ccc2nc(SCC(=O)Nc3ccccc3Cl)[nH]c2c1 the results were Phagocyt inh inactive, Yeast life ext inactive, Yeast growth inh inactive, SDO1 yeast rescue inactive, MRP-1 activ inactive and SDO1 rescue DR 0.11.
For CC(C)CCNC(=O)Cn1c2c(c(-c3ccccc3Cl)cc1=O)CCC2 the results were Phagocyt inh inactive, MRP reversal inactive, Yeast life ext inactive, Yeast growth inh inactive, SDO1 yeast rescue inactive and MRP-1 activ inactive.
For CCc1ccccc1NC(=O)CC(O)(C(=O)OC)C(F)(F)F (configuration not stated) the results were Phagocyt inh inactive, MRP reversal inactive, Yeast life ext inactive, Yeast growth inh inactive, SDO1 yeast rescue 3.1, MRP-1 activ inactive and SDO1 rescue DR inactive.
`CCCCC(=O)NCc1ccc2c(c1)cc(C)n2C` gave MRP reversal inactive, Yeast life ext inactive, Yeast growth inh inactive, SDO1 yeast rescue inactive and MRP-1 activ inactive.
For CN1CCN(c2nc3c(c(=O)n(C)c(=O)n3C)n2Cc2cccc3ccccc23)CC1 the results were Phagocyt inh inactive, MRP reversal inactive, Yeast life ext inactive, Yeast growth inh inactive, SDO1 yeast rescue inactive and MRP-1 activ inactive.
CC1(C)CCCC2=C1CC1C(=O)N(Cc3cccnc3)C(=O)C1C2 (configuration not stated) was read as Phagocyt inh inactive, MRP reversal inactive, Yeast life ext inactive, Yeast growth inh inactive, SDO1 yeast rescue inactive and MRP-1 activ inactive.
For COc1ccc(C(CNC(=O)c2cc(C)oc2C)N2CCOCC2)cc1 (configuration not stated) the results were Phagocyt inh inactive, MRP reversal inactive, Yeast life ext inactive, Yeast growth inh inactive, SDO1 yeast rescue inactive, MRP-1 activ inactive and SDO1 rescue DR 0.082.
`COc1ccccc1N(C(=O)c1snc(C(N)=O)c1N)C(C(=O)NC1CCCC1)c1ccco1` (configuration not stated) gave Phagocyt inh inactive, MRP reversal inactive, Yeast life ext inactive, Yeast growth inh inactive, SDO1 yeast rescue inactive and MRP-1 activ inactive.
For O=C(CCCN1C(=O)c2ccccc2C1=O)NCC1CCCO1 (configuration not stated) the results were Phagocyt inh inactive, MRP reversal inactive, Yeast life ext inactive, Yeast growth inh inactive, SDO1 yeast rescue inactive, MRP-1 activ inactive and SDO1 rescue DR inactive.
